Bioassay records: PubChem, Columbia University Molecular Screening Center
This is one part of a sample in which hits are shown more often than they occur.
INS promoter act = activators of insulin promoter-driven GFP, primary screen, imaging, TRM-6 cells (human fetal islet line), eGFP reporter, cell count; plate-scaled: unstimulated 0, stimulated control 100; activation, % at 2 µM; 130,000 compounds, 0.81% hits;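 active = activation at 2 µM above a set limit, confirmed on inspection of the cell images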;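 also: share of cells whose green reporter signal exceeds an intensity cutoff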
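System – TRM-6 insulin promoter–eGFP reporter cells · Probe or stimulus – 0.75 µM tamoxifen as reporter inducer · Dosing – single-point 2 µM compound dose · Incubation – tamoxifen pre-incubation 15 h overnight, then compound exposure 48 h at 37 °C · Measured by – fixed-cell fluorescence microscopy, eGFP plus Hoechst · Evaluation – percent GFP-positive cells normalized to per-plate controls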
Each line names hits and unclear results; the compound was inactive in the other large screens.

COc1cc2ccccc2c2c1CCCC2=O	none
Cc1ccc(C)c(NC(=S)NCc2cccn2C)c1	none
O=C(NCc1cccnc1)c1nc(-c2ccc(C(F)(F)F)cc2)no1	INS promoter act 300.0
CCOC(=O)C1CCCN(CCC(=O)Nc2cccc(F)c2)C1 (configuration not stated)	none
CC(Sc1nc(-c2ccc(F)cc2)cs1)C(=O)Nc1ccc(Cl)cn1 (configuration not stated)	none
Cc1csc(Sc2ccc(S(=O)(=O)N3CCCC3)cn2)n1	none
COc1ccccc1N1C(=O)C(Cl)=C(Nc2ccccc2O)C1=O	INS promoter act 378.6
CCc1cccc(NC(=O)C2CCCC2)c1	none
O=c1c2cnn(-c3ccccc3)c2nc(-c2cccs2)n1-c1ccc(Br)cc1	none
CCC(C)(C)NC(=O)C(c1ccco1)N(C(=O)Cn1nnc2ccccc21)c1ccc2c(c1)OCO2 (configuration not stated)	INS promoter act 83
Cc1cnc(C(=O)NCC(c2ccccc2)c2ccccc2)cn1	none
O=C(O)c1ccccc1S(=O)(=O)NCC(O)COc1ccc(Br)cc1 (configuration not stated)	none
COc1cccc(NC(=O)Cc2ccccc2)c1	none
COc1ccc(S(=O)(=O)N2CCC(C(=O)Nc3ccc(F)cc3)CC2)c2cccnc12	none
Cc1cc(C(=O)NCCCn2ccnc2)sc1-c1ccccc1	INS promoter act 531
CCOc1ccc(-c2cc(C(=O)OC)[nH]n2)cc1	none
O=C(NCc1ccc(Cl)cc1)C(=O)NCC(c1cccnc1)N1CCN(c2ccc(F)cc2)CC1 (configuration not stated)	INS promoter act 165
COc1ccc(N(CC(=O)Nc2ccccc2C(=O)NCCc2ccccc2)S(C)(=O)=O)cc1OC	none
O=C(c1ccco1)N1CCCN(C(=O)c2ccco2)CC1	none
O=S(=O)(NCc1cccnc1)c1ccc(Cl)c(Cl)c1	none
CCOc1ccccc1-n1c(=O)c2ccccc2c2ccccc2c1=O	none
Cc1cc(NCCO)nc(-n2nc(C)cc2C)n1	none
CCCn1c(CCC(=O)O)ccc1-c1cccs1	none
C=CCn1c(C)cc(C(=O)COC(=O)c2ccc3c(c2)NC(=O)CS3)c1C	none
Cc1ccccc1OCCCC(=O)Nc1ccc2c(c1)OCO2	none
O=C(COC(=O)c1ccccn1)NCCCc1ccccc1	none
O=C(N/N=C/c1cc([N+](=O)[O-])c(N2CCOCC2)cc1N1CCOCC1)c1cccnc1	none
O=C1C(=O)N(CCc2c[nH]c3ccccc23)C(c2cccnc2)/C1=C(/O)c1ccccc1 (configuration not stated)	none
COc1ccc(S(=O)(=O)N2CCN(CC(=O)Nc3cc(C(F)(F)F)ccc3Cl)CC2)cc1	none
Cc1c(C(=O)O)sc2nc3n(c(=O)c12)CCC3	none
CC(/C=C/c1ccccc1)=N\NC(=O)c1ccc(Br)cc1	INS promoter act 388.9
COc1cc(S(=O)(=O)n2nc(C)cc2C)c(OC)cc1Cl	none
CCOc1ccccc1C(=O)N1c2ccccc2Sc2ccccc21	INS promoter act 100
Cc1ccc(N(C(=O)Cn2nnc3ccccc32)C(C(=O)NCc2ccco2)c2ccc(C)o2)cc1 (configuration not stated)	none
CCOc1ccc2nc(NCCCNS(=O)(=O)c3ccccc3)c(C#N)cc2c1	none
c1ccc(SSc2ccccc2)cc1	none
COc1ccc(C(=O)NC(CC(=O)O)c2cc([N+](=O)[O-])ccc2Cl)c(SC)c1 (configuration not stated)	none
O=C(NC1CCCCC1)C(c1ccco1)N(Cc1cccnc1)C(=O)C1COc2ccccc2O1 (configuration not stated)	none
O=C(Nc1ccccc1)/C(=C\c1cccs1)NC(=O)c1ccccc1	none
COc1ccccc1CNC(=O)C(CCSC)NS(=O)(=O)c1ccc2c(c1)oc(=O)n2C (configuration not stated)	INS promoter act 164.3
Clc1ccc(-c2cc(COc3ccc4ccccc4c3)no2)cc1	none
CC(C)C(=O)Nc1cccc(NC(=O)c2cc3ccccc3o2)c1	none
COc1ccc(N(C(=O)c2ccco2)S(=O)(=O)c2ccc(F)cc2)cc1	INS promoter act 456
CCN(CCNC(=O)C1CCC(=O)N1Cc1ccc(C)cc1)c1ccccc1 (configuration not stated)	none
Cc1ccc(N=C2CCCN2Cc2ccccc2)c(C#N)c1	none
O=S(=O)(c1ccc2nc(SCc3cccc(Cl)c3)[nH]c2c1)N1CCOCC1	none
Cc1ccsc1-c1nc(CN(C)C(C2CC2)C2CC2)c(C)o1	none
CCNC(=O)CN(C1CCCCC1)S(C)(=O)=O	none
Cc1cc(C)c(OCCN2C(=O)NC(C)(C)C2=O)c(Cl)c1	none
C=C(C)CC1(NC(C)c2ccccc2)CCCCC1 (configuration not stated)	none
COc1ccc(CNC(=O)Cn2nnc(-c3ccc(NC(=O)C4CCCCC4)cc3)n2)cc1	none
CC(C)c1nc(-c2ccccc2)c(-c2ccccc2)[nH]1	none
COc1ccc(N(C(=O)c2ccco2)S(=O)(=O)c2cc(OC)ccc2OC)cc1	none
CC(C)(C)c1cc(C(=O)N2CCN(c3ncccn3)CC2)ccn1	none
COc1ccc2c(c1)-c1ccccc1S(=O)(=O)N2C(C)=O	INS promoter act 184
CCOC(=O)c1ccc(NC(=O)COc2ccc(-n3cnnn3)cc2)cc1	none
CCN(CC)c1cnn(C/C(=N\OC)c2ccc(Cl)cc2)c(=O)c1Br	none
Cc1cccc(NC(=O)C2CCCN(S(=O)(=O)c3cccc4nsnc34)C2)c1 (configuration not stated)	none
CCN1C(=O)/C(=C/C=C2/Sc3ccc4ccccc4c3N2CCO)SC1=S	none
O=C(c1ccccc1-c1ccccc1)N1CCCC1	INS promoter act 520
O=S(=O)(c1cccc(S(=O)(=O)N2CCC(N3CCCCC3)CC2)c1)N1CCOCC1	INS promoter act 631
CCN(CC)S(=O)(=O)c1cccc(-c2nnc(SCC(=O)N3CCC(C(=O)O)CC3)n2N)c1	none
CC(C)CNS(=O)(=O)c1ccc(CCC(=O)N2CCN(Cc3ccc4c(c3)OCO4)CC2)cc1	INS promoter act 469
Cc1ccc(OCC(=O)Nc2ccc(N3CCCC3)cc2)cc1C	INS promoter act 163
CCOC(=O)N1CCN(S(=O)(=O)c2ccc(OCC(=O)OC)c(Cl)c2)CC1	none
CCN1/C(=C/c2ccc3cccc(C)c3[n+]2CC)Sc2ccccc21	INS promoter act 233
CCC(C)(C)n1nnnc1C(c1ccc(C)cc1)N(Cc1ccco1)Cc1cccs1 (configuration not stated)	none
COc1ccc(N2CCN(C(CNC(=O)C(C)(C)C)c3cccnc3)CC2)cc1 (configuration not stated)	none
Cc1ccc(-c2cccc(NC(=O)C3C(C(=O)O)[C@@H]4C=C[C@H]3C4)c2)o1 (some centres not stated)	INS promoter act 154
O=C1NC(=S)S/C1=C/c1ccc(N2CCOCC2)o1	none
O=C(NCCCn1ccnc1)C(=O)NCc1ccccc1	none
CCCCS(=O)CC(COCc1ccccc1)OC(=O)CSc1nc(C)cc(C)n1 (configuration not stated)	none
COc1ccc(OC)c(Nc2nc(-c3cccs3)cs2)c1	none
O=C(COc1ccc(Cl)cc1Cl)Nc1c(-c2cccs2)nc2ccccn12	none
Fc1cccc(-c2cc3nc4c(c(N5CCC6(CC5)OCCO6)n3n2)CCCC4)c1	none
O=C(CN1C(=O)S/C(=C/c2ccc(N3CCOCC3)cc2)C1=O)N1CCOCC1	none
Cc1ccc2[nH]c(C)c(CCNC(=O)C3CCCCC3C(=O)OCC(F)(F)F)c2c1 (configuration not stated)	none
COC(=O)c1ccc(-n2nnnc2SC)cc1	none
COc1ccc(C(=O)N2CCC(C(=O)O)CC2)cc1	none
Cc1ccc(C(=O)C(C(=O)/C=C/c2ccccc2)=C2SCCCS2)cc1	none
COc1ccc(Nc2nc(-c3cccs3)cs2)c(OC)c1	INS promoter act 592
